Laboratory results from PMC10032210 (Biomaterials, 2022).

Tests used:
[1] = system: HT29 xenograft tumors; assay: In vivo tumor uptake of GNRs, gold content by ICP-MS; design: species or system mice; conditions: CA074 10 mg/kg i.p., peptide GNR 8 OD i.v., 24 hr
In short: (§1)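 Male athymic Swiss nude mice carried bilateral subcutaneous HT29, HCT116 and DLD1 xenografts (1×10^6 cells in PBS). At 7–8 mm tumors, mice were randomized, n=4/group. CA074 10 mg/kg i.p. daily; 100 μL of 8 OD GNR i.v. by tail vein on day 3 of CA074. At 24 hr, tumors and organs were harvested, weighed, lyophilized and digested in aqua regia. Gold by ICP-MS per gram dry tissue; mean ± SEM, unpaired two-tailed t-test.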

[2] = system: PANC1; assay: In vitro uptake of GNRs, gold content by ICP-MS; type: cell-based, Human; conditions: 10 μM CA074 for 12 hr, then peptide GNR 24 hr
In short: (§2)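 Cells in 10% FBS medium (HT29 McCoy's, MDA MB231 DMEM, PANC1 RPMI 1640) at 37 °C, 5% CO2. At 70% confluence: 10 μM CA074 for 12 hr, then 0.05 OD GNR in serum-free medium for 24 hr. Cells washed, trypsinized, pelleted, dried at 56 °C and digested in aqua regia (60 °C, 4 hr). Gold measured by ICP-MS against gold standards, normalized to cell count; mean ± SEM.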

[3] = system: MDAMB231; assay: In vitro uptake of GNRs, gold content by ICP-MS; type: cell-based, Human; conditions: 10 μM CA074 for 12 hr, then peptide GNR 24 hr
In short: as §2

[4] = system: HT29; assay: In vitro uptake of GNRs, gold content by ICP-MS; type: cell-based, Human; conditions: 10 μM CA074 for 12 hr, then peptide GNR 24 hr
In short: as §2

[5] = system: HCT116 xenograft tumors; assay: In vivo tumor uptake of GNRs, gold content by ICP-MS; design: species or system mice; conditions: CA074 10 mg/kg i.p., peptide GNR 8 OD i.v., 24 hr
In short: as §1

[6] = molecular target: Cathepsin B (Homo sapiens, UniProt P07858); assay: Cathepsin B-mediated hydrolysis of peptide constructs followed by HPLC; type: biochemical; conditions: Cathepsin B 1.34 × 10^−13 M, 25 °C, least-squares regression
In short: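 Substrate at 1·10^-7 M with cathepsin B (1.34·10^-13 M, activated by 1 mM DTT) in 50 mM sodium citrate pH 6.0, 1 mL, filter-sterilized, held dark at 25 °C. Repeated reversed-phase HPLC injections ran over ≥6× reaction half-life; UV detection at 220 nm. Percentage substrate remaining came from peak area versus known injected amount. Pseudo-first-order half-life given as mean ± SD; ≥3 repeats.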

Compound: CCCNC(=O)[C@H]1O[C@@H]1C(=O)N[C@H](C(=O)N1CCC[C@H]1C(=O)O)[C@@H](C)CC [CA074]
- effect of inhibitor on peptide GNR uptake by xenograft tumors (ICP-MS) [1]: abrogates the increased uptake
- change in peptide GNR uptake (ICP-MS) with CA074 compared to peptide GNRs alone [2]: two-fold reduction
- change in peptide GNR uptake (ICP-MS) with CA074 compared to peptide GNRs alone [3]: two-fold reduction
- change in peptide GNR uptake (ICP-MS) with CA074 compared to peptide GNRs alone [4]: two-fold reduction
- effect of inhibitor on peptide GNR uptake by xenograft tumors (ICP-MS) [5]: abrogates the increased uptake

Compound: MeO-PEG20k-GFGFVG [PEGylated GFGFVG]
- degradation reaction half-life (t½) relative to native GFGFVG peptide [6]: nearly three-fold

Compound: MeO-PEG20k-GGFGFVGGR9WC
- degradation reaction half-life (t½) relative to native GFGFVG peptide [6]: about three-fold higher
